The list is not random: actives were taken first. Their share in the collection is about 5.1%.
STAT3 inh – inhibitors of IL-6 induced STAT3 signaling; U3A cells, IL-6 STAT3-luciferase reporter, luminescence; host cell line lacks STAT1; inhibition, % at 5.5 µM; 0.89% of 190,000 active; AID 862;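 active = inhibition above the mean inhibition across all screened compounds plus 3 SD, cut at about 44% in these data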;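 also: 0% = DMSO only wells and 100% = 100 µM nifuroxazide control wells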
STAT1 inh-1 – inhibitors of IFN-gamma induced STAT1 signaling | 0.35% of 200,000 active | inhibition, % at 5.5 µM | NIH 3T3 STAT1-luciferase reporter, luminescence;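 active = inhibition above a set limit, the mean inhibition across all tested compounds plus 3 SD, cut at about 34% in these data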;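 also: 0% = IFN-gamma with DMSO and 100% = IFN-gamma with 300 µM nifuroxazide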
APP 5'UTR act – activates APP 5'UTR luciferase reporter; 1% of 190,000 active; SH-SY5Y APP 5'UTR luciferase reporter, luminescence; zero percent = DMSO vehicle wells; activation, % at 2 µM; AID 1276;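 active = activation above a set limit, based on mean plus 3 SD of controls, cut at about 140% in these data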
STAT1 act-1 – activators of IFN-gamma induced STAT1 signaling; NIH 3T3 STAT1-luciferase reporter, luminescence; 100% = IFN-gamma alone, no compound; activation (% of control), % at 5.5 µM; 2.6% of 200,000 active; AID 932;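 active = activation above the screen-wide mean activation plus 3 SD, cut at about 130% in these data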;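 also: raw ratio to IFN-gamma control signal so 100% means no change and 0% no light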
STAT3 act-1 – increases IL-6 driven STAT3 reporter signal | 0.91% of 190,000 active | AID 871 | U3A cells, IL-6 STAT3-luciferase reporter, luminescence; 100% = signal with IL-6 EC80 alone | activation (% of control), % at 5.6 µM;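 active = activation above the screen-wide mean of compound activation plus 3 SD, cut at about 130% in these data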;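 also: 0% = background luminescence of wells with medium and substrate only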
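Material: STAT1-lacking human U3A cells, STAT3 luciferase reporter | Benchmarks: IL-6-only wells as 100% reference | Probe or stimulus: IL-6 (33 ng/mL) | Timing: Compound 1 h, then IL-6 6 h at 37 °C | Detection: Luminescence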
NF-kB neuron act – NF-kB expression increase, human neuronal cells; NF-kB reporter expression; active compounds read high; fold change at 12.5 µM; AID 1239; 1.6% of 190,000 active; in the data active = fold change above about 3.3
STAT3 act-2 – STAT3 activation, confirmation assay | potentiation (% of control), % at 5.7 µM | shares compounds with STAT3 act-1 | U3A STAT3-luciferase reporter, IL-6 potentiation, luminescence; U3A cells lack STAT1; 100 means same as IL-6 alone | 64% of 1,200 active | AID 1267;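 active = percent activation of the STAT3 luciferase reporter above a set limit taken from the earlier primary screen, cut at about 130% in these data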;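 also: 0% = background signal of medium plus substrate and 100% = median of IL-6 with DMSO wells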
NFkB act STAT3ct – counter-screen for STAT3 activators: NF-kappaB activation; shares compounds with STAT3 act-1; human cells, NF-kappaB reporter activation; activation (% of control), % at 5.7 µM; 11% of 1,200 active; AID 1309; in the data active = activation above about 120%;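 also: reporter induced by TNF-alpha stimulation; 100% = median of stimulated DMSO wells and 0% = no signal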
STAT1 act-2 – STAT1 activation in STAT3 activator counter-screen | activation (% of control), % at 5.7 µM | shares compounds with STAT3 act-1 | NIH 3T3 STAT1-luciferase reporter, IFN-gamma, luminescence | 13% of 1,200 active;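 active = activation above the solvent-only control well mean plus 3 SD, set per screening run, cut at about 120% in these data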;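 also: 100% = IFN-gamma with DMSO median signal so 100% means no change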
STAT1 inh-2 – confirmation of STAT1 signaling inhibitors. shares compounds with STAT1 inh-1. NIH 3T3 STAT1-luciferase reporter, IFN-gamma, luminescence. inhibition, % at 5.5 µM. 55% of 200 active;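 active = triplicate mean inhibition exceeding the hit cutoff computed for the primary STAT1 screen, cut at about 35% in these data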;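 also: 0% = DMSO with IFN-gamma and 100% = 300 µM nifuroxazide with IFN-gamma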
NFkB inh STAT1ct – counter-screen for STAT1 inhibitors: NF-kappaB inhibition; shares compounds with STAT1 inh-1; HEK293T NF-kB luciferase reporter, TNF-alpha induced, luminescence; inhibition, % at 5.7 µM; 30% of 200 active;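 active = inhibition above the mean of solvent-only control wells plus 3 SD of those wells, cut at about 15% in these data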;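 also: 0% = DMSO with TNF-alpha and 100% = MG-132 control with TNF-alpha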
STAT3 inh STAT1c – counter-screen for STAT1 inhibitors: STAT3 inhibition; U3A cells, IL-6 STAT3 luciferase reporter, luminescence; cells lacking STAT1; 20% of 200 active; inhibition, % at 5.7 µM; shares compounds with STAT1 inh-1; AID 1310;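 active = inhibition above the mean of solvent-only control wells plus 3 SD, set per campaign, cut at about 25% in these data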;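 also: 0% = IL-6 plus DMSO and 100% = IL-6 plus nifuroxazide control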
The depositor's hits bear a star.

For COC(=O)c1ccccc1NC(=S)N1CCC(N2CCCCC2)CC1 the results were STAT3 inh -3, STAT1 inh-1 4, APP 5'UTR act 8, STAT1 act-1 96, STAT3 act-1 110 and NF-kB neuron act 1.1.
For CCC(CC)NC(=O)Cc1ccccc1[N+](=O)[O-] the results were STAT3 inh -30, STAT1 inh-1 10, APP 5'UTR act -11, STAT1 act-1 94, STAT3 act-1 138*, NF-kB neuron act 1.2, STAT3 act-2 140*, NFkB act STAT3ct 108 and STAT1 act-2 97.
Screening COC(=O)c1ccccc1NC1=C/C(=N\S(=O)(=O)c2cccs2)c2ccccc2C1=O returned STAT3 inh -36, STAT1 inh-1 -10, APP 5'UTR act -18, STAT1 act-1 109, STAT3 act-1 137*, NF-kB neuron act 0.6, STAT3 act-2 108, NFkB act STAT3ct 113 and STAT1 act-2 110.
C=CCn1c(SCC(=O)NCCCC)nc2scc(-c3ccco3)c2c1=O was read as STAT3 inh -4, STAT1 inh-1 1, APP 5'UTR act 0, STAT1 act-1 99, STAT3 act-1 109 and NF-kB neuron act 0.97.
`Cc1cc(C(F)(F)F)nc(-n2cc(-c3cccc(N)c3)nn2)n1` gave STAT3 inh 25, STAT1 inh-1 -7, APP 5'UTR act 2, STAT1 act-1 105, STAT3 act-1 87 and NF-kB neuron act 1.
`CSc1ccc(C(=O)C2CCCN(S(=O)(=O)N(C)C)C2)cc1` (stereo not drawn) gave STAT3 inh 7, STAT1 inh-1 9, APP 5'UTR act -9, STAT1 act-1 92, STAT3 act-1 98 and NF-kB neuron act 1.2.
`O=C(N/N=C/c1c[nH]c2ccccc12)c1[nH]c2ccc(Br)cc2c1-c1ccccc1` gave STAT3 inh -64, STAT1 inh-1 -9, APP 5'UTR act -92, STAT1 act-1 109, STAT3 act-1 150*, NF-kB neuron act 3.6*, STAT3 act-2 115, NFkB act STAT3ct 157* and STAT1 act-2 107.
Screening CCOc1ccccc1NC(=S)Nc1ncccc1C returned STAT3 inh 4, STAT1 inh-1 3, APP 5'UTR act 0, STAT1 act-1 98, STAT3 act-1 96 and NF-kB neuron act 1.4.
Screening Cc1cccc(C2c3[nH]c4ccccc4c3CCN2Cc2ccc(C)s2)n1 (stereo not drawn) returned STAT3 inh -43, STAT1 inh-1 3, APP 5'UTR act 9, STAT1 act-1 96, STAT3 act-1 142*, NF-kB neuron act 1.2, STAT3 act-2 124, NFkB act STAT3ct 99 and STAT1 act-2 91.
COc1ccccc1C1c2[nH]c3ccccc3c2CCN1Cc1cnc(C)s1 (stereo not drawn) was read as STAT3 inh -46, STAT1 inh-1 54*, APP 5'UTR act 2, STAT1 act-1 49, STAT3 act-1 146*, NF-kB neuron act 0.89, STAT3 act-2 176*, NFkB act STAT3ct 106, STAT1 act-2 95, STAT1 inh-2 32, NFkB inh STAT1ct 6 and STAT3 inh STAT1c -53.
For COc1ccc(-c2nnc(SC(C)C(=O)NNC(=O)c3ccc(C)cc3)o2)cc1 (stereo not drawn) the results were STAT3 inh 0, STAT1 inh-1 16, APP 5'UTR act -2, STAT1 act-1 86, STAT3 act-1 102 and NF-kB neuron act 1.4.
Screening CCn1c(=S)[nH]c2cc(C(=O)O)ccc21 returned STAT3 inh 10, STAT1 inh-1 1, APP 5'UTR act -11, STAT1 act-1 97, STAT3 act-1 93 and NF-kB neuron act 0.9.
Screening COc1ccnc(Nc2ccc(C)c(C)c2)c1C#N returned STAT3 inh -46, STAT1 inh-1 -3, APP 5'UTR act 8, STAT1 act-1 103, STAT3 act-1 143*, NF-kB neuron act 1.2, STAT3 act-2 105, NFkB act STAT3ct 95 and STAT1 act-2 98.
CCOc1ccc(-c2nc(CSc3nnc(N)s3)cs2)cc1OC was read as STAT3 inh -22, STAT1 inh-1 -25, APP 5'UTR act 38, STAT1 act-1 123, STAT3 act-1 122 and NF-kB neuron act 1.2.
CC(=O)n1cc(C(C[N+](=O)[O-])SCCN)c2ccccc21 (stereo not drawn) was read as STAT3 inh -47, STAT1 inh-1 2, APP 5'UTR act 4, STAT1 act-1 98, STAT3 act-1 141*, NF-kB neuron act 1.1, STAT3 act-2 138*, NFkB act STAT3ct 113 and STAT1 act-2 98.
`Cc1ccc(-n2c(=S)[nH]c3sc4c(c3c2=O)CCC4)cc1` gave STAT3 inh -37, STAT1 inh-1 -2, APP 5'UTR act 3, STAT1 act-1 100, STAT3 act-1 137*, NF-kB neuron act 1, STAT3 act-2 116, NFkB act STAT3ct 110 and STAT1 act-2 105.
`Cc1ccc(S(=O)(=O)N(CC(O)CN2C(=O)NC(C)(C)C2=O)c2ccccc2)cc1` (stereo not drawn) gave STAT3 inh -105, STAT1 inh-1 2, APP 5'UTR act 11, STAT1 act-1 98, STAT3 act-1 187*, NF-kB neuron act 1.1, STAT3 act-2 96, NFkB act STAT3ct 109 and STAT1 act-2 101.
For Cc1ccc(-n2c(SCn3nnc4ccccc4c3=O)nnc2-c2cccnc2)c(C)c1 the results were STAT3 inh 17, STAT1 inh-1 2, APP 5'UTR act -2, STAT1 act-1 97, STAT3 act-1 91 and NF-kB neuron act 0.52.

Screening data as filed in PubChem.
